Like-named read-outs stand apart in the source and are kept apart here.
Tests used:
MsbA-MIANS [1] = target: T1, MsbA-MIANS (Escherichia coli, UniProt P60752); test: MIANS fluorescence quenching titration of MsbA-MIANS; type: binding; settings: for Concentration-dependent quenching of MIANS fluorescence: titration of MsbA-MIANS with negatively charged drugs
MsbA-MIANS [2] = target: T1, MsbA-MIANS; test: Dual sequential titration of MsbA-MIANS fluorescence quenching; type: binding; settings: for Binding affinity of drug after prior binding of nucleotide (in words): ATP bound first, results not shown; for Effect of lipid A pre-binding on ligand binding affinity (in words): ATP at 10 °C, daunorubicin and p[NH]ppA at 23 °C
Method in brief: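 MIANS-labelled MsbA (100 μg/ml) was prepared by labelling with 10 μM MIANS, quenching with DTE and dialysing. It was held in 100 mM Hepes, 50 mM NaCl, 5 mM MgCl2, 0.05% DM, pH 7.5, at 23 °C, or 10 °C for ATP to prevent hydrolysis. […] Data were fitted to a single-site model for Kd and ΔFmax.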

MsbA [3] = target: T2, MsbA (Escherichia coli, UniProt P60752); test: Modulation of the rate of MsbA labelling by MIANS; type: biochemical
MsbA [4] = target: T2, MsbA; test: ATPase activity assay; type: biochemical; settings: ATP 0.05-10 mM, 0.05% DM
Method in brief: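 Purified His-tagged MsbA (~100 μg/ml in 0.05% (w/v) DM) assayed colorimetrically for free Pi liberated from ATP across varied ATP levels. Labelled enzyme was first reacted with 10 μM MIANS for 2 h at 23 °C in the dark. Unreacted MIANS was quenched with 1 mM DTE before the ATPase measurement.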

[5] = 23 °C, MsbA 100 μg/ml in 0.05% DM, single-site fit
[6] = 10 °C, titrated after daunorubicin
[7] = 10 °C, MsbA 100 μg/ml in 0.05% DM, ligand alone
[8] = Kd, 23 °C, MsbA 100 μg/ml in 0.05% DM, single-site fit

T1 sequence (P60752 whole entry): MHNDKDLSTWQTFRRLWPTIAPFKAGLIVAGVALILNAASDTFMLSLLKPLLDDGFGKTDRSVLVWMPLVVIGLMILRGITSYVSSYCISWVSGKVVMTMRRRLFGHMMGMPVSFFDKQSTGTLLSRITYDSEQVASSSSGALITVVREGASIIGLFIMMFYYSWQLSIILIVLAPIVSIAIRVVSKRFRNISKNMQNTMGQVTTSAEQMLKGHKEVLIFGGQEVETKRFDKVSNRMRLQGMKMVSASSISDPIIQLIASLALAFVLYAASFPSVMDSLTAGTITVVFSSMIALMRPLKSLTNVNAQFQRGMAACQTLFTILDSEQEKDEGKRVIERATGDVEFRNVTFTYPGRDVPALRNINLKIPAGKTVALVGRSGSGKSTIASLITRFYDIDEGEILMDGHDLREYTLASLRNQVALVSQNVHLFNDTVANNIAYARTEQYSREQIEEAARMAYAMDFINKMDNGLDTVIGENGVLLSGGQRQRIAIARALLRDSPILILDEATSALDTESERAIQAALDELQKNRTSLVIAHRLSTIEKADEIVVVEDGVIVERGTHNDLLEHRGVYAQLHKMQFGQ
T2 sequence (P60752 whole entry): as above

`Nc1ncnc2c1ncn2[C@@H]1O[C@H](COP(=O)(O)O)[C@@H](O)[C@H]1O` [AMP] was tested, and the Kd (MsbA-MIANS [1]; [5]) was 800 ± 200 µM and the “Maximal quenching (ΔFmax/F0×100)” value (MsbA-MIANS [1]; [5]) was 7.84±0.80%.
With Lipid A the “Increase of ΔFmax for quenching when daunorubicin was bound first” value (MsbA-MIANS [2]) was 2 fold, the “Reduction of binding affinity when ATP was pre-bound” value (MsbA-MIANS [2]; 10 °C) was about 8 fold and the “Maximal quenching (ΔFmax/F0×100)” value (MsbA-MIANS [2]; 10 °C, titrated after ATP) was 17.7±1.0%. The “Maximal quenching (ΔFmax/F0×100)” value (MsbA-MIANS [2]; [6]) was 7.31±0.50%, the “Reduction of binding affinity when p[NH]ppA was pre-bound” value (MsbA-MIANS [2]; 23 °C) was about 3 fold and the “Maximal quenching (ΔFmax/F0×100)” value (MsbA-MIANS [2]; 23 °C, titrated after daunorubicin) was 15.7±1.4%. The “Maximal quenching (ΔFmax/F0×100)” value (MsbA-MIANS [2]; 23 °C, titrated after p[NH]ppA) was 10.9±1.2%, the “Maximal quenching (ΔFmax/F0×100)” value (MsbA-MIANS [1]; [7]) was 6.02±0.11% and the Labelling efficiency (MsbA [3]; 23 °C, MIANS:MsbA stoichiometry after 2000 s, drug at ~5-fold its Kd (2-40 μM)) was 118±9.2%.
For `Nc1ncnc2c1ncn2[C@@H]1O[C@H](CO[P@](=O)(O)O[P@](=O)(O)O[P@@](=O)(O)S)[C@@H](O)[C@H]1O` [ATP[S], adenosine 5´-[γ-thio]triphosphate], the Kd (MsbA-MIANS [1]; [8]) was 1.82 ± 0.29 µM.
With `CC[C@]1(O)C[C@@H]2CN(CCc3c([nH]c4ccccc34)[C@@](C(=O)OC)(c3cc4c(cc3OC)N(C)[C@H]3[C@@](O)(C(=O)OC)[C@H](OC(C)=O)[C@]5(CC)C=CCN6CC[C@]43[C@@H]65)C2)C1` [Vinblastine] the “Binding affinity of drug after prior binding of nucleotide (in words)” value (MsbA-MIANS [2]) was “reduced”, the Kd (MsbA-MIANS [1]; [8]) was 1.2 ± 0.14 µM and the “Initial rate of labelling” value (MsbA [3]) was 182±3.4 ms^−1. For the same molecule, the Labelling efficiency (MsbA [3]) was 105±4.5% and the “Initial rate of labelling” value (MsbA [3]; listed as vinblastine) was “affected the least”.
`Nc1ncnc2c1ncn2[C@@H]1O[C@H](COP(=O)(O)OP(=O)(O)O)[C@@H](O)[C@H]1O` [ADP] was tested, and the Kd (MsbA-MIANS [1]; [5]) was 130 ± 60 µM and the “Maximal quenching (ΔFmax/F0×100)” value (MsbA-MIANS [1]; [5]) was 8.48±0.4%.
In the case of `COc1ccc(CCN(C)CCCC(C#N)(c2ccc(OC)c(OC)c2)C(C)C)cc1OC` (centres unmarked) [Verapamil], the Kd (MsbA-MIANS [1]; [8]) is reported as 1.26 ± 0.09 µM, the “Initial rate of labelling” value (MsbA [3]) is reported as 71.0±2.6 ms^−1 and the Labelling efficiency (MsbA [3]) is reported as 82.2±3.6%.
With `CC1COc2c(N3CCN(C)CC3)c(F)cc3c(=O)c(C(=O)O)cn1c23` (centres unmarked) [ofloxacin] the “Concentration-dependent quenching of MIANS fluorescence” value (“Concentration-dependent quenching” for short) (MsbA-MIANS [1]) was “No concentration-dependent quenching”.
`O=C(O)c1cn(C2CC2)c2cc(N3CCNCC3)c(F)cc2c1=O` [ciprofloxacin] was tested, and the “Concentration-dependent quenching” value (MsbA-MIANS [1]) was “No concentration-dependent quenching”.
With `Nc1ncnc2c1ncn2[C@@H]1O[C@H](COP(=O)(O)OP(=O)(O)OP(=O)(O)O)[C@@H](O)[C@H]1O` [ATP] the Kd (MsbA-MIANS [2]; [6]) was 950 ± 230 µM, the “Maximal quenching (ΔFmax/F0×100)” value (MsbA-MIANS [2]; [6]) was 5.45±0.41% and the Kd (MsbA-MIANS [2]; 10 °C, titrated after lipid A) was 2030 ± 300 µM. For the same molecule, the “Maximal quenching (ΔFmax/F0×100)” value (MsbA-MIANS [2]; 10 °C, titrated after lipid A) was 12.0±0.78%, the “Effect of lipid A pre-binding on ligand binding affinity (in words)” value (shortened to “Effect of lipid A pre-binding”) (MsbA-MIANS [2]) was “relatively unaffected” and the Kd (MsbA-MIANS [1]; [7]) was 3050 ± 430 µM. For the same molecule, the “Kd for ATP binding relative to that of p[NH]ppA” value (MsbA-MIANS [1]; ATP at 10 °C versus p[NH]ppA at 23 °C) was over 7 fold, the Km (MsbA [4]; MIANS-labelled MsbA) was 410 ± 40 µM and the Km (MsbA [4]; unlabelled MsbA) was 520 ± 40 µM.
For `Nc1ncnc2c1ncn2[C@@H]1O[C@H](COP(=O)(O)OP(=O)(O)NP(=O)(O)O)[C@@H](O)[C@H]1O` [p[NH]ppA, adenosine 5′-[β,γ-imido]triphosphate], the Kd (MsbA-MIANS [2]; 23 °C, titrated after lipid A) was 650 ± 80 µM, the “Maximal quenching (ΔFmax/F0×100)” value (MsbA-MIANS [2]; 23 °C, titrated after lipid A) was 23.2±1.2% and the “Effect of lipid A pre-binding” value (MsbA-MIANS [2]) was “relatively unaffected”. It also gave a Kd (MsbA-MIANS [1]; [5]) of 470 ± 30 µM.
With `CCn1cc(C(=O)O)c(=O)c2cc(F)c(N3CCNCC3)cc21` [norfloxacin] the “Concentration-dependent quenching” value (MsbA-MIANS [1]) was “No concentration-dependent quenching”.
In the case of `CC(C)[C@@H]1NC(=O)[C@H](C)OC(=O)[C@@H](C(C)C)NC(=O)[C@@H](C(C)C)OC(=O)[C@H](C(C)C)NC(=O)[C@H](C)OC(=O)[C@@H](C(C)C)NC(=O)[C@@H](C(C)C)OC(=O)[C@H](C(C)C)NC(=O)[C@H](C)OC(=O)[C@@H](C(C)C)NC(=O)[C@@H](C(C)C)OC1=O` [Valinomycin], the Kd (MsbA-MIANS [1]) is reported as 0.35 ± 0.04 µM, the “Initial rate of labelling” value (MsbA [3]) is reported as 66.8±3.4 ms^−1 and the Labelling efficiency (MsbA [3]) is reported as 101±3.2%.
`CC1(C)S[C@@H]2[C@H](NC(=O)[C@H](N)c3ccccc3)C(=O)N2[C@H]1C(=O)O` [ampicillin] was tested, and the “Concentration-dependent quenching” value (MsbA-MIANS [1]) was “No concentration-dependent quenching”.
`COc1cccc2c1C(=O)c1c(O)c3c(c(O)c1C2=O)C[C@@](O)(C(C)=O)C[C@@H]3O[C@H]1C[C@H](N)[C@H](O)[C@H](C)O1` [Daunorubicin] was tested, and the “Reduction in binding affinity after pre-binding of lipid A” value (MsbA-MIANS [2]; 10 °C) was about 2 fold, the “Effect of lipid A pre-binding” value (MsbA-MIANS [2]) was “did not affect” and the “Binding affinity of drug after prior binding of nucleotide (in words)” value (MsbA-MIANS [2]) was “reduced”. The Kd (MsbA-MIANS [2]; Kd, 10 °C, titrated after ATP) was 9.59 ± 0.39 µM, the Kd (MsbA-MIANS [2]; Kd, 10 °C, titrated after lipid A) was 5.03 ± 0.11 µM and the Kd (MsbA-MIANS [2]; Kd, 23 °C, titrated after lipid A) was 4.42 ± 0.33 µM. For the same molecule, the “Maximal quenching (ΔFmax/F0×100)” value (MsbA-MIANS [1]; [5]) was “highest quenching”, the Kd (MsbA-MIANS [1]; 23 °C, MsbA reconstituted into egg PC proteoliposomes) was “essentially the same” and the Kd (MsbA-MIANS [1]; Kd, 10 °C, MsbA 100 μg/ml in 0.05% DM, ligand alone) was 2.97 ± 0.23 µM. For the same molecule, the Kd (MsbA-MIANS [1]; [8]) was 4.6 ± 0.2 µM, the Kd (MsbA-MIANS [1]; Kd, 23 °C, MsbA reconstituted into egg PC proteoliposomes) was 4.3 ± 0.79 µM and the “Initial rate of labelling” value (MsbA [3]) was 27.4±2.3 ms^−1. The Labelling efficiency (MsbA [3]) was 87.2±1.3% and the “Initial rate of labelling” value (MsbA [3]; listed as daunorubicin) was “the most”.
With `O=c1c(O)c(-c2ccc(O)c(O)c2)oc2cc(O)cc(O)c12` [Quercetin] the Kd (MsbA-MIANS [1]; [8]) was 8.56 ± 0.79 µM, the “Initial rate of labelling” value (MsbA [3]) was 85.0±3.1 ms^−1 and the Labelling efficiency (MsbA [3]) was 78.8±1.0%.

Reference: PMC2662489 (Biochemical Journal, 2009)
